Bioassay records as filed in PubChem.
FN deposition inh = fibronectin deposition inhibition; AH1F fibroblasts, Alexa488-fibronectin deposition fluorescence, overnight; inhibition, % at 12.6 µM; actives 0.086% (n = 350,000);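 active = mean inhibition across replicates of 30% or more, regardless of how many single replicates reach that level; inconclusive = mean under 30% yet at least half of replicates reach 30%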;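 note: positive control wells lacked labelled fibronectin entirely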
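Assay system: AH1F fibroblasts / Quantity: 10000 cells per well / Medium: DMEM plus 2% serum, read in PBS / Reagent: labelled fibronectin 24 nM / Dosing: single dose, pinned / Times: 1 h cell attachment, overnight exposure to compound and label / Signal: fluorescence, ex 485 nm, em 525 nm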
MLL AF4-AF9 inh = inhibitors of human MLL-AF4/AF9 interaction | actives 0.47% (n = 350,000) | inhibition, % at 10 µM | AlphaScreen, biotin-AF4 peptide binding to FLAG-AF9;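 active = every replicate reaching a set inhibition limit, whatever the replicate mean, cut at about 25% in these data; inconclusive = mean inhibition reaches that limit but some replicates miss it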;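 note: 0% = plate neutral control median and 100% = total signal loss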
N-glyco inh = N-linked glycosylation inhibition; D54 ERlucT glycosylation luciferase reporter, 24 h; percent of 100 nM tunicamycin response; reporter increase, % at 12.5 µM; actives 0.23% (n = 360,000);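 active = mean luciferase reporter signal, scaled so untreated is 0 and the glycosylation-blocking control 100, at or above a set limit in every replicate; inconclusive = mean reaches the limit but not every replicate does; inactive = mean below the limit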;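 note: luciferase carries N-glycosylation sites so blocking glycosylation raises the light; 0% = median of neutral control wells and 100% = median of 100 nM tunicamycin wells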
RAD54 branch = inhibitors of human RAD54 branch migration. inhibition, % at 10.4 µM. AID 602329. RAD54 Holliday junction branch migration, FAM/BHQ fluorescence. actives 0.14% (n = 360,000). Q92698;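 active = mean normalized replicate activity at least 40 and at least half of replicates scoring 40 or more; inconclusive = only one of the two criteria met; inactive = mean below 40 and under half of replicates reaching 40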;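 note: 0% = median of neutral control wells and 100% = median of positive control wells; inhibitors cause a drop in the FAM fluorescence signal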
Target sequence (Q92698 whole entry, looked up): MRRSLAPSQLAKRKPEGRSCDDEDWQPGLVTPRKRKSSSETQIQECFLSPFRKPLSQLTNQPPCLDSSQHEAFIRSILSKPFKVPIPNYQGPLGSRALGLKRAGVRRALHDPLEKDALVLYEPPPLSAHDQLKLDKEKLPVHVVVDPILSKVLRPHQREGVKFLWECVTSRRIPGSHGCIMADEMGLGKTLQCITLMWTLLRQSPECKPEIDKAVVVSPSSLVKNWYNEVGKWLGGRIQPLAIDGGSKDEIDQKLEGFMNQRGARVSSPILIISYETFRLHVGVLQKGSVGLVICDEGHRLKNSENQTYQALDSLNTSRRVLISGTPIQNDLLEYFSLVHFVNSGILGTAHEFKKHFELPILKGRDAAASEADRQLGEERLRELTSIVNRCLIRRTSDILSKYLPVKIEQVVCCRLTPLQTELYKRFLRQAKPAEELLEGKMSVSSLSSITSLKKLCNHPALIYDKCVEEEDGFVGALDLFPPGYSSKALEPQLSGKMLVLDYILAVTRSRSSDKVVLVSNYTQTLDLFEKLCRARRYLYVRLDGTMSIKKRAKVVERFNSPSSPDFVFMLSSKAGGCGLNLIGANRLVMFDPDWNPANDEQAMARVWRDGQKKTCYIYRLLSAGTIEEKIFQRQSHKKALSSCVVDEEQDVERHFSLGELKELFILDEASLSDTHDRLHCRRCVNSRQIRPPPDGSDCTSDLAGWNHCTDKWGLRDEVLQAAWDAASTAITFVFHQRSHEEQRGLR
RAD52 anneal inh = blocks human RAD52 DNA annealing. recombinant RAD52 DNA annealing, FRET fluorescence. inhibition, % at 18.7 µM. actives 0.46% (n = 360,000). AID 651710;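 active = every replicate showing at least 50% inhibition; inconclusive = mean inhibition at least 50% but not in every replicate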
* hit, by the source's call; i = inactive; ? = inconclusive; . = not tested or not shown; ! = a repeat was not active. Sampled rows, rich in hits. Any-hit rate of the full collection: about 0.92%.

SMILES | FN deposition inh | MLL AF4-AF9 inh | N-glyco inh | RAD54 branch | RAD52 anneal inh
C[C@H]1CN([C@@H](C)CO)C(=O)Cc2cc(N(C)C)ccc2O[C@@H]1CN(C)Cc1ccc(Oc2ccccc2)cc1 | . | 26* | . | -20 | 23
COc1ccc2c3c([nH]c2c1)[C@@H](CO)N(C(=O)Nc1ccc(F)cc1)CC31CN(Cc2ccc(F)cc2)C1 | . | 4 | . | . | 3
C[C@H](CO)N1C[C@H](C)[C@@H](CN(C)C(=O)Nc2ccc(N3CCN(C)CC3)cc2)OCc2cn(nn2)CCCC1=O | -2 | 10 | . | 5 | 66*!
COc1ccc(O)c(/C=N/n2c(-c3ccco3)csc2=Nc2cccnc2)c1 | -5 | . | 2 | . | .
Cc1[nH][nH]c(=O)c1C(c1ccc(-c2ccc(Cl)c(Cl)c2)o1)c1c(C)[nH][nH]c1=O | . | . | 46* | 0 | .
Cc1ccc(S(=O)(=O)Nc2cccc3c2O[C@@H](CN(C)CC2CC2)[C@H](C)CN([C@@H](C)CO)C3=O)cc1 | -1 | -5 | . | -5 | 2
Cc1ccccc1-c1ccc(C2[C@@H]3CN(C(=O)Nc4ccc(F)cc4)C[C@H]2N3)cc1 (some centres undefined) | -2 | . | . | . | .
CC(C)(C)c1nnc2sc(SCC(=O)c3ccc4c(c3)OCCO4)nn2c1=O | -1 | 2 | 40* | 1 | -1
O=C(C[C@@H]1CC[C@@H]2[C@H](COC[C@@H](O)CN2S(=O)(=O)c2ccc(F)cc2)O1)NCC1CCCCC1 | -8 | ? | . | 1 | 71*
Cc1cc(C(C)(C)C)ccc1NC(=O)CC(C)(C)CC(=O)O | 11 | 26* | 1 | -5 | -7
COc1ccc2c3c(n(C)c2c1)[C@@H](CO)N(Cc1ccccc1)CC31CCN(S(=O)(=O)c2ccc(C)cc2)CC1 | . | -10 | . | . | -12
NC(=O)C1CCN(C2=C(Cl)C(=O)c3ccccc3C2=O)CC1 | . | . | 78* | 2 | .
O=C(Nc1ccc(O)cc1)c1ccccc1OCc1ccccc1 | -1 | -2 | 13 | 2 | -8
COc1ccc(NC(=O)N(C)C[C@@H]2Oc3ccc(NC(=O)Nc4c(C)noc4C)cc3CC(=O)N([C@@H](C)CO)C[C@@H]2C)cc1 | 7 | -7 | . | 2 | 4
C#CCOCCOCCOCCNc1nc(N2CCN(C(=O)[C@H]([C@@H](C)CC)n3cc(CCC(=O)O)nn3)CC2)nc(N2CCN(C(=O)[C@H](CCCCN)n3cc(CCCC)nn3)CC2)n1 | 6 | -4 | 0 | -8 | 12
COc1ccc(-c2csc(=Nc3ccccc3)n2CCO)cc1 | 2 | 38* | -4 | 2 | 4
Cc1ccc(-c2csc(N(CCCN3CCOCC3)C(=O)c3ccco3)n2)cc1 | 3 | . | -7 | 17 | .
Nc1ncnc2c1ncn2C1OC(C(=O)NC2CC2)C(O)C1O (centres undefined) | 9 | 48* | 5 | -9 | -1
CN(C)CC(=O)N[C@H]1CC[C@@H](CCn2cc(CN(C)C)nn2)O[C@H]1CO | . | -11 | . | -1 | -4
COc1ccc(CN(C)C[C@H]2OCCCC[C@H](C)Oc3ccc(NC(=O)Nc4ccccc4)cc3C(=O)N([C@@H](C)CO)C[C@@H]2C)cc1 | 4 | . | . | -3 | .
COc1ccc(-c2cc3ccccc3oc2=O)cc1NC(=O)c1ccc([N+](=O)[O-])o1 | 11 | . | 50* | . | .
O=C(Nc1ccc(F)cc1)N1C[C@@H]2N[C@H](C1)C2c1ccc(/C=C/c2ccccc2)cc1 (some centres undefined) | -2 | . | . | . | .
C[C@@H]1CN([C@H](C)CO)C(=O)c2cc(NC(=O)CCC(F)(F)F)ccc2O[C@@H](C)CCCCO[C@@H]1CN(C)C(=O)C1CCCCC1 | . | 0 | . | 9 | 10
COC(=O)c1c(N)n(CCCN2CCOCC2)c2nc3ccccc3nc12 | 1 | . | 11 | 79* | .
CCn1c2ccccc2c2cc(NC(=O)COC(=O)c3cc(S(N)(=O)=O)c(Cl)cc3Cl)ccc21 | 9 | -28 | 40* | . | -5
SMILES | FN deposition inh | MLL AF4-AF9 inh | N-glyco inh | RAD54 branch | RAD52 anneal inh
N#Cc1cccc2c1-c1ccccc1/C2=N/NC(N)=O | . | . | 25 | 85* | .
CN1OC[C@@H]2CN(Cc3ccccc3)[C@H](c3ccc(N4CCCCC4)cc3)C[C@@H]21 | 1 | 28* | 0 | 1 | -40
O=C(NC1CCC1)[C@@H]1[C@@H](CO)[C@@H]2Cn3c(ccc(-c4ccccc4F)c3=O)[C@@H]2N1Cc1ccccn1 | . | -2 | . | . | -2
COc1ccc(S(=O)(=O)Nc2ccc3c(c2)C(=O)N([C@@H](C)CO)C[C@@H](C)[C@H](CN(C)Cc2ccc(C(=O)Nc4ccccc4N)cc2)OCCCC[C@@H](C)O3)cc1 | . | 0 | . | -3 | 55*
C[C@H]1CN([C@@H](C)CO)C(=O)c2cc(/C=C/c3ccccc3)cnc2O[C@@H]1CN(C)C(=O)Nc1ccc(C(F)(F)F)cc1 | 6 | 5 | . | 0 | 21
O=C(COc1ccc(/C=N/NC(=O)c2cc3ccccc3o2)cc1Br)Nc1ccccc1 | . | . | 62* | 4 | .
COc1ccc2c3c([nH]c2c1)[C@@H](CO)N(S(C)(=O)=O)CC31CCN(Cc2cccc(F)c2)CC1 | . | 27* | . | . | .
CCN1CCN(c2cc(C)c3cc(NC(=O)c4ccncc4)ccc3n2)CC1 | 3 | -3 | -3 | 0 | -35
C[C@H](NC(=O)C[C@H]1C[C@@H]2c3cc(NC(=O)C4CCC4)ccc3O[C@@H]2[C@@H](CO)O1)c1ccccc1 | 1 | 2 | . | 4 | -1
Oc1c(C(c2ccccn2)N2CCC(Cc3ccccc3)CC2)cc(Cl)c2cccnc12 (centres undefined) | 2 | 45* | . | . | -5
CCCNC(=O)N1CCC2(CC1)CN(C(=O)CN1CCOCC1)[C@@H](CO)c1[nH]c3cc(OC)ccc3c12 | . | 1 | . | . | 1
C[C@@H]1CC=CC[C@H](c2ccc(F)cc2)NC(=O)[C@H](C)N(C)C(=O)c2ccccc2O1 (mixture of isomers) | 3 | . | . | . | .
COCC#Cc1ccc2c(c1)O[C@@H](CN(C)C(=O)Nc1ccccc1F)[C@H](C)CN([C@@H](C)CO)S2(=O)=O | . | -2 | . | 6 | -3
COc1ccc(C2c3ccc4ccccc4c3Oc3ncn(CCO)c(=N)c32)cc1 (centres undefined) | . | . | -3 | -1 | -10
COCC(=O)Nc1ccc2c(c1)C(=O)N(C)C[C@H](OC)[C@H](C)CN(Cc1cccc(F)c1)[C@H](C)CO2 | -3 | 3 | . | 0 | -9
COCCNC(=O)C[C@H]1CC[C@@H]2[C@H](COc3ccc(NC(=O)C4CCOCC4)cc3C(=O)N2C)O1 | -5 | -1 | . | -2 | -2
CCn1c(C)c(C)c2cc(C(=O)NCCCN3CCCCCC3)ccc21 | -3 | 29* | -4 | 7 | -21
COc1ccc(NC(=O)/C(Cl)=C(/Cl)S(=O)Cc2ccc(Cl)cc2)cn1 (centres undefined) | 55* | -5 | -22 | . | -24
Fc1cccc(CN2C[C@@H]3N[C@H](C2)C3c2ccc(-c3ccccc3)cc2)c1 (some centres undefined) | -9 | 11 | . | . | 84*!
Cc1cc(C)nc(/N=C(\N)Nc2ccc(OCCC(C)C)cc2)n1 | -13 | -14 | 48* | 9 | 33
O=C(CSc1ncnc2nc[nH]c12)c1ccc(Cl)cc1 | 20 | 4 | ? | -5 | -43
CCOc1ccc(-n2nnnc2SCC(=O)Nc2cccc(O)c2)cc1 | 0 | 28* | -1 | -7 | 4
CCN1[C@@H]2Cn3c(ccc(-c4ccccc4F)c3=O)[C@H]1[C@@H](C(=O)NCc1ccc(F)cc1)[C@@H]2CO | . | -1 | . | -1 | -1
